Laboratory results: ChEMBL document CHEMBL3758119, “Functionalized imidazolium and benzimidazolium salts as paraoxonase 1 inhibitors: Synthesis, characterization and molecular docking studies” (Bioorg Med Chem, 2016)

What follows are compounds tested against T1, Serum paraoxonase/arylesterase 1 (Homo sapiens, UniProt P27169) (assay: Inhibition of human serum PON1 using paraoxon as substrate by spectrophotometric analysis). Settings: not given; call rule not given here.
T1 sequence (P27169 whole entry): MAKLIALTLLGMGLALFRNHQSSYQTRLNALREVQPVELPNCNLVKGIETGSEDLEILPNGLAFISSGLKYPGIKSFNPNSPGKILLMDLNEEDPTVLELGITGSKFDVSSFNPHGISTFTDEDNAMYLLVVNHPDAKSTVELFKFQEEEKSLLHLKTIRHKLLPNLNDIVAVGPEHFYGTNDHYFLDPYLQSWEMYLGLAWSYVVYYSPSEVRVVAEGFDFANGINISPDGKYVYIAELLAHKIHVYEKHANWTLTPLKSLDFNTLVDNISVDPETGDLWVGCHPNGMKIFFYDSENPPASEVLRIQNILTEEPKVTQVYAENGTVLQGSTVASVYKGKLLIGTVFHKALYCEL
Method in brief: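 PON1 purified from human serum (ammonium sulphate precipitation, then hydrophobic interaction chromatography; stored with 2 mM CaCl2). Paraoxon 2 mM final; p-nitrophenol release followed at 412 nm for 2 min at 37 °C. Five inhibitor concentrations tested. Activity without compound taken as 100%. Measured in duplicate and corrected for non-enzymatic hydrolysis. IC50 read from activity-percentage graphs.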
In the case of `CCCCn1cc[n+](Cn2nnc3ccccc32)c1.[Cl-]`, the IC50 is reported as “Not Active”. With `COc1cc(C[n+]2cn(Cn3nnc4ccccc43)c3ccccc32)cc(OC)c1OC.[Cl-]` the IC50 was “Not Active”. `Cc1n(C)cc[n+]1Cn1nnc2ccccc21.[Cl-]` was tested, and the IC50 was “Not Active”. For `[Cl-].c1ccc2c(c1)nnn2Cn1c[n+](Cn2nnc3ccccc32)c2ccccc21`, the IC50 was “Not Active”. In the case of `Cn1cc[n+](Cn2nnc3ccccc32)c1.[Cl-]`, the IC50 is reported as “Not Active”.

Same assay, conditions: read-out: IC50
For `Cc1ccc(-c2cc3cc(O)c(O)cc3oc2=O)cc1`, the IC50 was 3 µM. Compound `Cc1ccc2c(CCl)cc(=O)oc2c1C` has an IC50 of 21.4 µM. With `Cc1ccc2c(C[n+]3cn(Cn4nnc5ccccc54)c4ccccc43)cc(=O)oc2c1C` the IC50 was 237 µM. Compound `Cc1cc(C)c2c(CCl)cc(=O)oc2c1` has an IC50 of 31.4 µM. With `CC(C)(C)c1ccc2oc(=O)cc(C[n+]3cn(Cn4nnc5ccccc54)c4ccccc43)c2c1` the IC50 was 627 µM. With `CCCCn1cc[n+](Cc2nc3ccccc3[nH]2)c1` the IC50 was 29 µM. For `CCCCn1cc[n+](Cc2cc(=O)oc3cc(C)cc(C)c23)c1`, the IC50 was 6.37 µM. `O=C1COc2ccc(C(=O)C[n+]3cn(Cn4nnc5ccccc54)c4ccccc43)cc2N1` showed an IC50 of 8.76 µM. For `CC(C)(C)c1ccc2oc(=O)cc(CCl)c2c1`, the IC50 was 40 µM. `Cc1n(C)cc[n+]1Cc1nc2ccccc2[nH]1` was tested, and the IC50 was 626 µM. With `c1ccc(C[n+]2cn(Cn3nnc4ccccc43)c3ccccc32)cc1` the IC50 was 2060 µM. `Cn1cc[n+](Cc2nc3ccccc3[nH]2)c1` was tested, and the IC50 was 19 µM. `c1ccc2c(c1)ncn2Cn1nnc2ccccc21` was tested, and the IC50 was 564 µM. With `Cc1cc(C)c2c(C[n+]3ccn(C)c3)cc(=O)oc2c1` the IC50 was 23.7 µM. With `CCCC[n+]1cn(Cn2nnc3ccccc32)c2ccccc21` the IC50 was 3330 µM. `Cc1cc(C)c2c(C[n+]3ccn(C)c3C)cc(=O)oc2c1` gave an IC50 of 317 µM.

The compounds below were run against T1, Serum paraoxonase/arylesterase 1 (assay: Competitive inhibition of human serum PON1 using paraoxon as substrate by Lineweaver-Burk plot analysis). Settings: not given.
Method in brief: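 Human serum PON1 purified by ammonium sulphate precipitation (60–80%) and hydrophobic interaction chromatography, stored with 2 mM CaCl2. Paraoxon hydrolysis followed by p-nitrophenol appearance at 412 nm for 2 min at 37 °C, pH 8.00. Eight paraoxon concentrations (0.5–1.2 mM) run at two inhibitor concentrations (6.7 µM and 4.7 µM). Readings taken in duplicate and corrected for non-enzymatic hydrolysis. Ki and inhibition type taken from Lineweaver–Burk plots.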
Compound `CCCCn1cc[n+](Cc2cc(=O)oc3cc(C)cc(C)c23)c1` has a Ki of 2.39 µM.
